According to ChEMBL document CHEMBL3352604, “Development of novel azabenzofuran TRPA1 antagonists as in vivo tools” (Bioorg Med Chem Lett, 2014):
In brackets after ≈: the same amount, converted by molar mass. Activity calls are given as the source filed them. No cut-off for these calls is given here.

Legend:
[1] = Solubility in PBS buffer at pH 7.4; assay type: physicochemical
Method in brief: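 Solubility measured in phosphate buffered saline, pH 7.4.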

[2] = Solubility in fasted state simulated intestinal fluid at pH 6.8; assay type: ADME
[3] = molecular target: T1, Transient receptor potential cation channel subfamily A member 1 (Rattus norvegicus, UniProt Q6RI86); assay: Antagonist activity at rat TRPA1 assessed as inhibition of AITC-induced calcium uptake by [45Ca2+] fluorimetry assay
Method in brief: (§1)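 Antagonism read by 45Ca2+ fluorimetry in cells expressing rat or human TRPA1. IC50 determined. Where no IC50 was obtained, % inhibition was measured at a single 2 μM point.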

[4] = molecular target: T1, Transient receptor potential cation channel subfamily A member 1; assay: Agonist activity at rat TRPA1 by [45Ca2+] fluorimetry assay
[5] = molecular target: T2, Transient receptor potential cation channel subfamily A member 1 (Homo sapiens, UniProt O75762); assay: Agonist activity at human TRPA1 by [45Ca2+] fluorimetry assay
[6] = molecular target: T2, Transient receptor potential cation channel subfamily A member 1; assay: Antagonist activity at human TRPA1 assessed as inhibition of AITC-induced calcium uptake by [45Ca2+] fluorimetry assay; method in brief: as §1
[7] = Solubility in 0.01 N HCl solution in water; assay type: physicochemical
Method in brief: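 Solubility measured in 0.01 N hydrogen chloride solution in water.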

[8] = Clearance in human liver microsomes; assay type: ADME; conditions: read-out: CLH
[9] = Clearance in rat liver microsomes; assay type: ADME; conditions: read-out: CLH
[10] = molecular target: Transient receptor potential cation channel subfamily A member 1 (Rattus norvegicus) (UniProt Q6RI86); assay: Antagonist activity at rat TRPA1 assessed as inhibition of AITC-induced calcium uptake at 2 uM by [45Ca2+] fluorimetry assay
Method in brief: (§2)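 45Ca2+ uptake fluorimetry in cells expressing rat or human TRPA1, run in parallel for both species. The value is single-point percent inhibition at 2 µM test compound, reported when no IC50 was obtained. Compounds were also run without agonist to check for channel agonism.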

[11] = molecular target: T2, Transient receptor potential cation channel subfamily A member 1; assay: Antagonist activity at human TRPA1 assessed as inhibition of AITC-induced calcium uptake at 2 uM by [45Ca2+] fluorimetry assay; method in brief: as §2
[12] = Fraction unbound in rat plasma by equilibrium dialysis method; assay type: ADME, cell-free
Rattus norvegicus [13] = assay: Unbound clearance in Sprague-Dawley rat at 0.5 mg/kg, iv; assay type: ADME, organism-based; set-up: dose 0.5 mg/kg, route intravenous; conditions: in vivo
Method in brief: (§3)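 Male Sprague-Dawley rats (n = 3) given 0.5 mg/kg iv in DMSO.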

[14] = Clearance in Sprague-Dawley rat at 0.5 mg/kg, iv; assay type: ADME, organism-based; set-up: dose 0.5 mg/kg, route intravenous; conditions: in vivo; method in brief: as §3
[15] = Volume of distribution at steady state in Sprague-Dawley rat at 0.5 mg/kg, iv; assay type: ADME, organism-based; set-up: dose 0.5 mg/kg, route intravenous; conditions: in vivo, read-out: Vdss; method in brief: as §3
[16] = Oral bioavailability in fasted Sprague-Dawley rat at 10 mg/kg; assay type: ADME, organism-based; conditions: in vivo
Method in brief: (§4)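 Male Sprague-Dawley rats (n = 3) dosed po in 2% HPMC, 1% Tween 80 in H2O, pH 2.2 with MSA. Animals fasted during the PK study.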

[17] = Half life in Sprague-Dawley rat at 0.5 mg/kg, iv; assay type: ADME, organism-based; set-up: dose 0.5 mg/kg, route intravenous; conditions: in vivo; method in brief: as §3
Rattus norvegicus [18] = assay: fCmax in fasted Sprague-Dawley rat at 10 mg/kg, po; assay type: ADME, organism-based; set-up: dose 10 mg/kg, route oral; conditions: in vivo; method in brief: as §4
Plasma [19] = assay: Unbound plasma concentration in Harlan Sprague-Dawley rat model of AITC-induced flinching at 100 mg/kg, po after 1 hr; assay type: ADME, organism-based; set-up: dose 100 mg/kg, route oral; conditions: in vivo
Method in brief: (§5)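 Male Harlan Sprague-Dawley rats dosed orally in 2% HPMC/1% Tween-80, with a 0.1% AITC paw challenge at 1 h. Unbound plasma concentration determined with n=8, 6 and 8 for the 10, 30 and 100 mg/kg doses respectively.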

Rattus norvegicus [20] = organism: Rattus norvegicus; conditions: Harlan Sprague-Dawley, 100 mg/kg
[21] = Ratio of fCmax in fed Sprague-Dawley rat at 100 mg/kg, po to IC50 for antagonist activity at rat TRPA1 by [45Ca2+] fluorimetry assay
Method in brief: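 Male Sprague-Dawley rats (n = 3), fed, were given an oral dose in 2% HPMC, 1% Tween 80 in water, adjusted to pH 2.2 with MSA. The unbound Cmax from this PK study was divided by the rat TRPA1 IC50. That IC50 came from a 45Ca2+ fluorimetry antagonism assay in cells expressing rat TRPA1.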

[22] = Oral bioavailability in fed Sprague-Dawley rat at 100 mg/kg; assay type: ADME, organism-based; conditions: in vivo
Method in brief: (§6)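 Male Sprague-Dawley rats (n = 3) dosed po at 100 mg/kg in 2% HPMC, 1% Tween 80 in H2O, pH 2.2 with MSA. Animals fed during the PK study.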

[23] = Ratio of unbound plasma concentration in Harlan Sprague-Dawley rat model of AITC-induced flinching at 30 mg/kg, po after 1 hr to IC50 for antagonist activity at rat TRPA1 by [45Ca2+] fluorimetry assay; assay type: organism-based; set-up: dose 30 mg/kg, route oral; conditions: in vivo
Method in brief: (§7)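 Male Harlan Sprague-Dawley rats were dosed orally in 2% HPMC/1% Tween-80. After 1 h, 0.1% AITC was injected into the left ventral hind paw. Unbound plasma concentration was measured (n=8 at 10 and 100 mg/kg, n=6 at 30 mg/kg) and divided by the rat TRPA1 IC50. That IC50 came from a 45Ca2+ fluorimetry antagonism assay in cells expressing rat TRPA1.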

Rattus norvegicus [24] = assay: fCmax in fed Sprague-Dawley rat at 100 mg/kg, po; assay type: ADME, organism-based; set-up: dose 100 mg/kg, route oral; conditions: in vivo; method in brief: as §6
Plasma [25] = assay: Unbound plasma concentration in Harlan Sprague-Dawley rat model of AITC-induced flinching at 30 mg/kg, po after 1 hr; assay type: ADME, organism-based; set-up: dose 30 mg/kg, route oral; conditions: in vivo; method in brief: as §5
[26] = Oral bioavailability in fasted Sprague-Dawley rat at 30 mg/kg; assay type: ADME, organism-based; conditions: in vivo; method in brief: as §4
[27] = Ratio of unbound plasma concentration in Harlan Sprague-Dawley rat model of AITC-induced flinching at 10 mg/kg, po after 1 hr to IC50 for antagonist activity at rat TRPA1 by [45Ca2+] fluorimetry assay; assay type: organism-based; set-up: dose 10 mg/kg, route oral; conditions: in vivo; method in brief: as §7
Plasma [28] = assay: Unbound plasma concentration in Harlan Sprague-Dawley rat model of AITC-induced flinching at 10 mg/kg, po after 1 hr; assay type: ADME, organism-based; set-up: dose 10 mg/kg, route oral; conditions: in vivo; method in brief: as §5
Rattus norvegicus [29] = assay: fCmax in fasted Sprague-Dawley rat at 30 mg/kg, po; assay type: ADME, organism-based; set-up: dose 30 mg/kg, route oral; conditions: in vivo; method in brief: as §4
Rattus norvegicus [30] = organism: Rattus norvegicus; conditions: Harlan Sprague-Dawley, 30 to 100 mg/kg
[31] = Ratio of unbound plasma concentration in Harlan Sprague-Dawley rat model of AITC-induced flinching at 100 mg/kg, po after 1 hr to IC50 for antagonist activity at rat TRPA1 by [45Ca2+] fluorimetry assay; assay type: organism-based; set-up: dose 100 mg/kg, route oral; conditions: in vivo; method in brief: as §7
Rattus norvegicus [32] = assay: Effect on open filed activity in Harlan Sprague-Dawley rat model of AITC-induced flinching at 30 to 100 mg/kg, po; assay type: organism-based; set-up: dose 30-100 mg/kg, route oral; conditions: in vivo

T2 sequence (O75762 whole entry): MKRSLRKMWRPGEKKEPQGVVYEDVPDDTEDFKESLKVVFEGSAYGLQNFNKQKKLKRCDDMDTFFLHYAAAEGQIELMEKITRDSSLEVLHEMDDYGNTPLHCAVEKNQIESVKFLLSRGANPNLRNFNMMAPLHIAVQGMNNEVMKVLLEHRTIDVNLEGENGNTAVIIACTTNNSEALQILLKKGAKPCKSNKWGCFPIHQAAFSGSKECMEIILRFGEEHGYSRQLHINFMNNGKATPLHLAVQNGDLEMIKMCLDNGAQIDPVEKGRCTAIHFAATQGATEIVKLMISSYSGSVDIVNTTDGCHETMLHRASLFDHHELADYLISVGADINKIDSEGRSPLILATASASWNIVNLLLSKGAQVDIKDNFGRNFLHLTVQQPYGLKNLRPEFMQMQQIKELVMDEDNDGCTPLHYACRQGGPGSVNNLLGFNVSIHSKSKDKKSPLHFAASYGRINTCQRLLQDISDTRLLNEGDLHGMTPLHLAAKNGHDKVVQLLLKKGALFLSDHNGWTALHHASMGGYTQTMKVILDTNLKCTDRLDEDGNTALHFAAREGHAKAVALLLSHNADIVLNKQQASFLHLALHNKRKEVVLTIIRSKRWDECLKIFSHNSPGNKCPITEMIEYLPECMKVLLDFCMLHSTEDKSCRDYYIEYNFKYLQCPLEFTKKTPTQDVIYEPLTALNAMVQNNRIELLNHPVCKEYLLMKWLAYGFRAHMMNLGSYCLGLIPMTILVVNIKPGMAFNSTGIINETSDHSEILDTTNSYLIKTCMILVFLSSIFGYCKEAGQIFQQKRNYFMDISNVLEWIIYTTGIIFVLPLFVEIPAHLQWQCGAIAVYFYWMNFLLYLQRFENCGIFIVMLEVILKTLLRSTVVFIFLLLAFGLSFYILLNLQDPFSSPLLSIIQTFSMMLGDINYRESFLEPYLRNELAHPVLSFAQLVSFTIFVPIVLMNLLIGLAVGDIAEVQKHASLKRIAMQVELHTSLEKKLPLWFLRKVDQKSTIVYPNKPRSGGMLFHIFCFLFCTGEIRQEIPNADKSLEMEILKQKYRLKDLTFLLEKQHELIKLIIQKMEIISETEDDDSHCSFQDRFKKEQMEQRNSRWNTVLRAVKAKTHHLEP
T1 sequence (Q6RI86 whole entry): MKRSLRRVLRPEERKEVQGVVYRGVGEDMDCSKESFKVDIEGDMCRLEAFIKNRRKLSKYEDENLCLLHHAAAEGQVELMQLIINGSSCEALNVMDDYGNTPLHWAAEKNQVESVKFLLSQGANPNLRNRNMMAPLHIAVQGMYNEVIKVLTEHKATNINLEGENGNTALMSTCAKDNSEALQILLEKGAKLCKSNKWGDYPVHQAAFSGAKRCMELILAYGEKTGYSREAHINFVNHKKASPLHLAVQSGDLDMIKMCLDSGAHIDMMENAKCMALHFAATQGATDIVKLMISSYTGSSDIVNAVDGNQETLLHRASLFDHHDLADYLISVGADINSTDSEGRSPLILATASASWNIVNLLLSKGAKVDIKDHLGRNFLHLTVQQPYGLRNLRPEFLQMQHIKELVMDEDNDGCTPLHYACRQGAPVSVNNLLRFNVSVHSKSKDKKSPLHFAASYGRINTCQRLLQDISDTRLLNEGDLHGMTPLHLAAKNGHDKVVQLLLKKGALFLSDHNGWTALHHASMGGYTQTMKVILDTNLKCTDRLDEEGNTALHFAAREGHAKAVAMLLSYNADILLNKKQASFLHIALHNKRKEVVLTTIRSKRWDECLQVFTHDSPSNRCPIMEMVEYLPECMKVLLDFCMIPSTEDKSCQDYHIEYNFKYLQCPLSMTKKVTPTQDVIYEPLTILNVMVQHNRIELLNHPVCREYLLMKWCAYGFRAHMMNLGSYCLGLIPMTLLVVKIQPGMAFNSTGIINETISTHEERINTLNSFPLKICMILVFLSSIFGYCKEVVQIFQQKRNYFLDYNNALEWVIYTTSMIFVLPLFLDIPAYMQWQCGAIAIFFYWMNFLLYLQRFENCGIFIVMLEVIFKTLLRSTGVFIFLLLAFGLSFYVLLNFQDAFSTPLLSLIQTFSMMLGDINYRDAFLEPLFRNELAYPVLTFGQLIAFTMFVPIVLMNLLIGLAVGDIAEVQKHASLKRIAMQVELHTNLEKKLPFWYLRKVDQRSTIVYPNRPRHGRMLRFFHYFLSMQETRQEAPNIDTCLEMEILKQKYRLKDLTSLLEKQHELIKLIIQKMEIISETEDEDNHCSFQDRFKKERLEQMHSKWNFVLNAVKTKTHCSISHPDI
Sequence of Transient receptor potential cation channel subfamily A member 1 (Rattus norvegicus) (Q6RI86 whole entry): as above

Row | SMILES | solubility [1] | solubility [2] | IC50 [3] | EC50 [4] | EC50 [5] | IC50 [6] | solubility [7] | microsomal CLint [8] | microsomal CLint [9] | also measured
1 | COCCCOc1ccnc(C2NC(=S)NC3=C2C(=O)c2ccccc23)c1 (centres undefined) | 62 µg/mL (≈ 163 µM) | 39 µg/mL (≈ 102 µM) | > 2 µM | > 40 µM | > 40 µM | > 2 µM | 500 µg/mL (≈ 1310 µM) | 43 µL/min/mg | 220 µL/min/mg | inhibition [10]: 0%; inhibition [11]: 1%
2 | COCCCOc1cccc(C2NC(=S)NC3=C2C(=O)c2ccccc23)n1 (centres undefined) | 36 µg/mL (≈ 94.4 µM) | 35 µg/mL (≈ 91.8 µM) | 1 µM | > 40 µM | > 40 µM | 0.97 µM | 17 µg/mL (≈ 44.6 µM) | 160 µL/min/mg | 230 µL/min/mg | 
3 | O=C1C2=C(NC(=S)NC2c2cccc(OCc3ccccn3)c2)c2ccccc21 (centres undefined) | 10 µg/mL (≈ 25 µM) | 200 µg/mL (≈ 501 µM) | 0.23 µM | > 40 µM | > 40 µM | 0.3 µM | 1 µg/mL (≈ 2.5 µM) | 180 µL/min/mg | 310 µL/min/mg | 
4 | O=C1C2=C(NC(=S)NC2c2cccc(OCc3cccnc3)c2)c2ccccc21 (centres undefined) | 1 µg/mL (≈ 2.5 µM) | 15 µg/mL (≈ 37.5 µM) | 0.36 µM | > 40 µM | > 40 µM | 0.71 µM | 140 µg/mL (≈ 350 µM) | 150 µL/min/mg | 250 µL/min/mg | 
5 | COCCCOc1cccc([C@H]2NC(=S)Nc3c2oc2ncccc32)c1 | 21 µg/mL (≈ 56.8 µM) | 46 µg/mL (≈ 125 µM) | 0.045 µM | > 40 µM | > 40 µM | 0.17 µM | 28 µg/mL (≈ 75.8 µM) | 30 µL/min/mg | 90 µL/min/mg | fraction unbound [12]: 0.085; Ratio [21]: 14; bioavailability [22]: 79%; Ratio [23]: 5; CL free (Rattus norvegicus [13]): 600 mL/min/kg; fCmax (Rattus norvegicus [24]): 0.612 µM; Cp(f) (Plasma [25]): 220 nM; clearance [14]: 50 mL/min/kg; bioavailability [26]: 13%; Cp(f) (Plasma [19]): 740 nM; Ratio [27]: 1; Cp(f) (Plasma [28]): 48 nM; fCmax (Rattus norvegicus [29]): 0.082 µM; Vd [15]: 4 L/kg; half-life [17]: 1.2 h; inhibition (Rattus norvegicus [30]): Active; Ratio [31]: 16; Activity (Rattus norvegicus [32]): Non-toxic
6 | COCCCOc1cncc(C2NC(=S)NC3=C2C(=O)c2ccccc23)c1 (centres undefined) | 2.8 µg/mL (≈ 7.34 µM) | 14 µg/mL (≈ 36.7 µM) | 0.53 µM | > 40 µM | > 40 µM | 1.2 µM | 120 µg/mL (≈ 315 µM) | 90 µL/min/mg | 200 µL/min/mg | 
7 | COCCCOc1cc(C2NC(=S)NC3=C2C(=O)c2ccccc23)ccn1 (centres undefined) |  |  | > 40 µM | > 40 µM | > 40 µM | > 40 µM | 22 µg/mL (≈ 57.7 µM) | 82 µL/min/mg | 350 µL/min/mg | 

Further lines, with some results ahead:

Row | solubility [1] | solubility [2] | IC50 [3] | EC50 [4] | EC50 [5] | IC50 [6] | solubility [7] | microsomal CLint [8] | microsomal CLint [9] | SMILES | also measured
8 | 10 µg/mL (≈ 26.3 µM) | 23 µg/mL (≈ 60.5 µM) | 0.028 µM | > 40 µM | > 40 µM | 0.03 µM | 1 µg/mL (≈ 2.63 µM) |  |  | COCCCOc1cccc(C2NC(=S)NC3=C2C(=O)c2ccccc23)c1 (racemic) | 
9 | 1 µg/mL (≈ 2.71 µM) | 23 µg/mL (≈ 62.4 µM) | 0.23 µM | > 40 µM | > 40 µM | 0.59 µM | 1 µg/mL (≈ 2.71 µM) | 90 µL/min/mg | 350 µL/min/mg | COCCCOc1cccc([C@H]2NC(=S)Nc3c2oc2ccccc32)c1 | 
10 | 4 µg/mL (≈ 10.5 µM) | 12 µg/mL (≈ 31.5 µM) | 0.019 µM | > 40 µM | > 40 µM | 0.026 µM | 5 µg/mL (≈ 13.1 µM) | 150 µL/min/mg | 230 µL/min/mg | COCCCOc1cccc([C@H]2NC(=S)NC3=C2C(=O)c2ccccc23)c1 | fraction unbound [12]: 0.01; CL free (Rattus norvegicus [13]): 4830 mL/min/kg; clearance [14]: 48.3 mL/min/kg; Vd [15]: 4.7 L/kg; bioavailability [16]: 10%; half-life [17]: 2.1 h; fCmax (Rattus norvegicus [18]): 0.005 µM
11 | 17 µg/mL (≈ 44 µM) | 66 µg/mL (≈ 171 µM) | 0.14 µM | > 40 µM | > 40 µM | 0.2 µM | 14 µg/mL (≈ 36.2 µM) | 70 µL/min/mg | 140 µL/min/mg | COCCCOc1cccc(C2NC(=S)Nc3c2oc2c(F)cccc32)c1 (centres undefined) | 
12 |  |  |  |  |  | > 40 µM |  |  |  | COCCCOc1cccc([C@@H]2NC(=S)Nc3c2oc2ncccc32)c1 | Cp(f) (Plasma [19]): 370 nM; inhibition (Rattus norvegicus [20]): inactive
13 | 15 µg/mL (≈ 38.6 µM) | 21 µg/mL (≈ 54.1 µM) | 1.3 µM | > 40 µM | > 40 µM | 0.94 µM | 200 µg/mL (≈ 515 µM) | 100 µL/min/mg | 40 µL/min/mg | S=C1Nc2c(oc3ncccc23)C(c2cccc(OCc3cccnc3)c2)N1 (centres undefined) | 
